Holding throughout (assay type): functional
Experiment [1] has as its system EMT6. In words: Drug concentration required to achieve 50% kill of EMT6 cells under hypoxic conditions. Particulars: Mus musculus, read-out: ED50 (the source's name). A digest of the protocol: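 Mouse EMT6 tumour monolayers in Waymouth's medium + 15% fetal calf serum. Hypoxia: flasks stoppered and gassed 95% N2/5% CO2 for 4 h at 37 °C, then drug added in acetone without breaking hypoxia. 1 h exposure, 0.01-500 μM. Cells washed, trypsinised, plated in replicate dishes under air; colonies scored after 8-10 days. ED50 from survival curves; ≥3 experiments.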

The subject of experiment [2] is EMT6. In words: Drug concentration required to achieve 50% kill of EMT6 cells under oxygenated conditions. Particulars: Mus musculus, read-out: ED50 (the source's name). The method, boiled down:
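EMT6 monolayers in Waymouth's medium + 15% fetal calf serum, held in 95% air/5% CO2 in parallel with the hypoxic flasks. Drug in acetone, 0.01-500 μM, 1 h at 37 °C. Cells then trypsinised and replated in replicate dishes; surviving fraction by colony formation after 8-10 days. Concentration for 50% kill read from survival curves; at least three experiments per drug.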

Experiment [3] can be described thus: Ratio of ED50 (aerobic) to ED50 (hypoxic). The method, boiled down: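 Concentration giving 50% kill of EMT6 cells under aeration (95% air/5% CO2) divided by that under chronic hypoxia (95% N2/5% CO2, 4 h pre-gassing). Both from 1 h drug exposure at 37 °C with colony-formation read-out after 8-10 days.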

≈ marks a conversion by molar mass, not a printed value.

Take `O=[N+]([O-])c1ccc(CBr)cc1`: the EC50 in experiment [1] came to 0.06 µg/mL (≈ 0.278 µM); in experiment [2], 0.1 µg/mL (≈ 0.463 µM). Also, the Ratio in experiment [3] stood at 1.7.

In the case of `O=[N+]([O-])c1ccccc1CCl`, the EC50 was found to be 0.1 µg/mL (≈ 0.583 µM) in experiment [1] and 1.2 µg/mL (≈ 6.99 µM) in experiment [2]. Further, in experiment [3], the Ratio was 12.

As for `O=C(Nc1ccccc1)OCc1ccc([N+](=O)[O-])cc1`, the figures for the EC50 in experiment [1] and in experiment [2] were 0.08 µg/mL (≈ 0.294 µM) and 0.22 µg/mL (≈ 0.808 µM), respectively. Besides, the Ratio in experiment [3] came out at 2.7.

Regarding `O=C(NCCCl)OCc1ccccc1[N+](=O)[O-]`, the values for the EC50 in experiment [1] and in experiment [2] were 0.65 µg/mL (≈ 2.51 µM) and 52 µg/mL (≈ 201 µM), respectively. Besides, the Ratio in experiment [3] was determined as 80.

On to `CNC(=O)OCc1ccccc1[N+](=O)[O-]`, for which the results for the EC50 in experiment [1] and in experiment [2] were 0.006 µg/mL (≈ 0.0285 µM) and 3.57 µg/mL (≈ 17 µM), respectively. The Ratio in experiment [3] came out at 595.

As to `CNC(=O)OCc1ccc([N+](=O)[O-])cc1`, the EC50 turned out to be 0.03 µg/mL (≈ 0.143 µM) in experiment [1] and 0.63 µg/mL (≈ 3 µM) in experiment [2]. The Ratio in experiment [3] came to 21.

Consider `O=C(NCCCl)OCc1ccc([N+](=O)[O-])cc1`, for which the results for the EC50 in experiment [1] and in experiment [2] were 10 µg/mL (≈ 38.7 µM) and 31 µg/mL (≈ 120 µM), respectively. Also, the Ratio in experiment [3] worked out at 3.1.

Regarding `O=C(Nc1ccccc1)OCc1ccccc1[N+](=O)[O-]`, the results for the EC50 in experiment [1] and in experiment [2] were 0.22 µg/mL (≈ 0.808 µM) and 6.8 µg/mL (≈ 25 µM), respectively. Further, the Ratio in experiment [3] was determined as 31.

With `O=[N+]([O-])c1ccc(CCl)cc1`, the figures for the EC50 in experiment [1] and in experiment [2] were 0.07 µg/mL (≈ 0.408 µM) and 0.14 µg/mL (≈ 0.816 µM), respectively. Also, the Ratio in experiment [3] was found to be 2.

As for `O=[N+]([O-])c1ccccc1CO`, the EC50 in experiment [1] was 1.5 µg/mL (≈ 9.8 µM); in experiment [2], 3 µg/mL (≈ 19.6 µM). The Ratio in experiment [3] was determined as 2.

As to `O=[N+]([O-])c1ccccc1CBr`, the figures for the EC50 in experiment [1] and in experiment [2] were 0.06 µg/mL (≈ 0.278 µM) and 1.5 µg/mL (≈ 6.94 µM), respectively. In experiment [3], the Ratio came to 25.

`O=[N+]([O-])c1ccc(CO)cc1` [PARANITROBENZYL ALCOHOL]: the EC50 stood at 0.77 µg/mL (≈ 5.03 µM) in experiment [1] and 2.6 µg/mL (≈ 17 µM) in experiment [2]. For the same molecule, the Ratio in experiment [3] turned out to be 3.3.

For the origin of these results see ChEMBL document CHEMBL1121500, “Nitrobenzyl halides and carbamates as prototype bioreductive alkylating agents” (1980).
